By IC50 is commonly meant the concentration that inhibits the measured activity by half.

25 compounds from ChEMBL document CHEMBL4002611, “Discovery of medium ring thiophosphorus based heterocycles as antiproliferative agents” (Bioorg Med Chem Lett, 2017) can be followed below.

Bounds are passed on as bounds.

Data set [1] relates to MCF7. Description: Antiproliferative activity against human MCF7 cells after 4 days by crystal violet staining based spectrophotometric method. It counts as functional, cell-based. The conditions noted are these: MCF7, 96 h.
The subject of a further data set is SK-OV-3. Description: Antiproliferative activity against human SKOV3 cells after 4 days by crystal violet staining based spectrophotometric method. To be noted: SK-OV-3, 96 h. It counts as functional, cell-based.
The test system of another data set is WI-38. Description: Antiproliferative activity against human WI38 cells after 4 days by crystal violet staining based spectrophotometric method. It counts as ADME, cell-based. To be noted: WI-38, 96 h.
Data set [2] concerns MCF7. The data set is described as follows: Antiproliferative activity against human MCF7 cells after 72 hrs in presence of 1 uM Na2S by MTT assay. The conditions noted are these: MCF7, 72 h. It counts as functional, cell-based. Put shortly: (§1)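 Na₂S, which forms H₂S immediately in water, was added together with the test compound to MCF7 cells as a single administration. Proliferation was read by MTT assay.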

Data set [3] relates to MCF7. The data set is described as follows: Antiproliferative activity against human MCF7 cells after 72 hrs in presence of 10 uM Na2S by MTT assay. To be noted: MCF7, 72 h. It counts as functional, cell-based. Put shortly:
as §1

The test system of data set [4] is MCF7. Description: Antiproliferative activity against human MCF7 cells after 72 hrs in presence of 100 uM Na2S by MTT assay. It counts as functional, cell-based. The conditions noted are these: MCF7, 72 h. Put shortly:
as §1
A general note: Formazan colour is commonly taken as a measure of viable cells.

Data set [5] can be described thus: Drug metabolism in human MCF7 cells assessed as H2S release from compound at 400 uM incubated for 5 hrs by confocal microscopic assay. It counts as ADME, cell-based. The conditions noted are these: mcf7, 5 h. Put shortly:
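MCF-7 cells loaded with an H₂S-sensitive fluorescent probe for 2 h at 37 °C, washed, then exposed to H₂S donors for 5 h before confocal imaging. Controls were untreated cells, probe alone, and NaHS.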

Data set [6] is described as follows: Therapeutic index, ratio of IC50 for human WI38 cells to IC50 for human MCF7 cells.
Data set [7] can be described thus: Drug metabolism in pH 7.4 PBS buffer assessed as H2S release from compound at 5 mM incubated for 4 days by DNS-Az probe based fluorescence assay. It counts as physicochemical. To be noted: pH 7.4, 96 h, 5000 µM. A digest of the protocol: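 H₂S release in solution was measured with an H₂S-specific dansyl azide fluorescent probe after incubation at 37 °C for 4 days, against a blank sample.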

The nature of data set [8]: Permeability of the compound by PAMPA. It counts as physicochemical. To be noted: read-out: permeability.

For the compound `S=P1(c2ccccc2)Oc2ccc(-c3ccccc3)cc2-c2cc(-c3ccccc3)ccc2O1`, the IC50 with MCF7 [1] and with SK-OV-3 was above 400 µM throughout.

In the case of `COc1ccc(P2(=O)Oc3ccccc3-c3ccccc3O2)cc1`, the IC50 in the data set with MCF7 [1] was 11 to 69 µM; in the data set with SK-OV-3, 5.94 µM; in the data set with WI-38, 18.6 µM; with MCF7 [2], 59 µM; with MCF7 [3] it was 52.9 µM; with MCF7 [4] it was 50.6 µM.

For `S=P1(c2ccc(Oc3ccccc3)cc2)N[C@@H](c2ccccc2)[C@H](c2ccccc2)N1`, the 50% inhibitory concentration (IC50) was above 400 µM in the data set with MCF7 [1] and 49 µM in the data set with SK-OV-3.

With `S=P1(c2ccccc2)OCC2C3CCC(O3)C2CO1` (stereo not given), the IC50 with MCF7 [1], with SK-OV-3 and in the data set with WI-38 was above 400 µM in each case.

In the data set with WI-38, `S=P1(c2ccccc2)Nc2ccccc2O1` (stereo not given) had an IC50 above 50 µM. The Drug metabolism result in data set [5] is on record as “Metabolite_Detected”.

As to `Cc1ccc(S(=O)(=O)N2c3ccccc3OP2(=S)c2ccccc2)cc1` (stereo not given), the values for the IC50 in the data set on MCF7 [1], in the data set on SK-OV-3 and in the data set on WI-38 were 181 µM, 230 µM and 353 µM, respectively.

Turning to `S=P1(c2ccc(Oc3ccccc3)cc2)Nc2ccccc2O1` (stereo not given), the IC50 with MCF7 [1] came out at 73.9 µM; in the data set on SK-OV-3, 45.8 µM; in the data set with WI-38, 125 µM.

Take `COc1ccc2c(c1)NP(=S)(c1ccc(Oc3ccccc3)cc1)O2` (stereo not given): the IC50 in the data set with MCF7 [1] stood at 32.1 µM; in the data set with SK-OV-3, 27.9 µM.

For `S=P1(c2ccccc2)OCc2cccc3cccc(c23)CO1`, the IC50 with MCF7 [1] was 71.1 µM; in the data set with SK-OV-3 it was 51.1 µM; in the data set with WI-38, 76.2 µM.

Regarding `S=P1(c2ccccc2)OCc2ccccc2CO1`, the IC50 in the data set with MCF7 [1] was above 400 µM; in the data set on SK-OV-3, 51.2 µM; with WI-38, 134 µM.

Regarding `COc1ccc2c(c1)NP(=S)(c1ccccc1)O2` (stereo not given), the IC50 with MCF7 [1] amounted to 26.2 µM; in the data set on SK-OV-3 it was 24.1 µM.

Turning to `COc1ccc(P2(=S)Oc3ccccc3O2)cc1`, the IC50 with MCF7 [1] was 281 µM; with SK-OV-3, 193 µM; in the data set on WI-38, 250 µM.

As for `O=S(=O)(c1ccc(Cl)cc1)N1c2ccccc2OP1(=S)c1ccccc1` (stereo not given), the figures for the IC50 with MCF7 [1] and with SK-OV-3 were 107 µM and 110 µM, respectively.

Consider `S=P1(c2ccccc2)NCc2ccccc2N1` (stereo not given), for which the IC50 in the data set with MCF7 [1] is above 400 µM; in the data set with SK-OV-3 it was above 400 µM; in the data set with WI-38, 173 µM.

`S=P1(c2ccccc2)N[C@@H](c2ccccc2)[C@H](c2ccccc2)N1`: the values for the IC50 in the data set with MCF7 [1], in the data set with SK-OV-3 and in the data set with WI-38 were 165 µM, 164 µM and 145 µM, respectively.

For the compound `S=P1(c2ccccc2)Oc2ccccc2-c2ccccc2O1`, the IC50 in the data set on MCF7 [1] came out at 140 µM; in the data set with SK-OV-3, 103 µM; in the data set on WI-38, 400 µM. Further, the “Ratio IC50” value in [6] was 3. Besides, the H2S released result in data set [7] is “Not Active”.

As for `COc1ccc(P2(=S)Nc3ccccc3CO2)cc1` (stereo not given), the IC50 with MCF7 [1] amounted to 200 µM; in the data set on SK-OV-3, 91.4 µM; in the data set on WI-38 it was 392 µM.

Turning to `S=P(S)(NCc1ccccc1)c1ccc(Oc2ccccc2)cc1` (stereo not given), the Papp in [8] was determined as 1.9 ×10⁻⁶ cm/s. Moreover, the IC50 with SK-OV-3 worked out at 47 µM; in the data set with WI-38, 104 µM. Further, in [5], the Drug metabolism result is “Metabolite_Detected”.

Regarding `S=P1(c2ccc(Oc3ccccc3)cc2)Nc2ccccc2CO1` (stereo not given), the IC50 is 29.4 µM with MCF7 [1], 48.4 µM with SK-OV-3 and 108 µM in the data set with WI-38.

As for `COc1ccc(P2(=S)OC[C@@H]3OC(C)(C)O[C@H]3CO2)cc1`, the IC50 in the data set on MCF7 [1] is above 400 µM; in the data set with SK-OV-3, 374 µM; with WI-38, above 400 µM. In addition, the H2S released result in data set [7] was “Not Active”.

Take `COc1ccc(P2(=S)Nc3ccc(Cl)cc3N2)cc1` (stereo not given): the IC50 in the data set with MCF7 [1] and with SK-OV-3 was above 400 µM in each case.

As for `COc1cccc2c1OP(=S)(c1ccccc1)O2` (stereo not given), the results for the IC50 in the data set with MCF7 [1], with SK-OV-3 and in the data set with WI-38 were 40.7 µM, 29.7 µM and 40.3 µM, respectively.

Take `COc1ccc(P2(=S)Oc3ccc(Br)cc3-c3cc(Br)ccc3O2)cc1`: the IC50 in the data set on MCF7 [1] and with SK-OV-3 was above 400 µM each time. In data set [7], the H2S released entry is listed as “Not Active”.

On to `COc1ccc(P2(=S)Oc3ccccc3-c3ccccc3O2)cc1`, for which the IC50 is 0.76 to 0.82 µM in the data set on MCF7 [1]; 0.76 µM in the data set on SK-OV-3; 1.38 µM with WI-38; 1.17 µM in the data set with MCF7 [2]; 1.01 µM with MCF7 [3]; 1.44 µM in the data set with MCF7 [4]. The “Ratio IC50” value in data set [6] was 2. In data set [7], the H2S released was determined as 2 µM. In addition, the Drug metabolism result in [5] is “Metabolite_Detected”.

On to `S=P1(c2ccccc2)Oc2ccc(Br)cc2-c2cc(Br)ccc2O1`, for which the IC50 in the data set with MCF7 [1] and in the data set on SK-OV-3 was above 400 µM each time.
